Test results from ChEMBL document CHEMBL4414556, “Antiproliferative Acylated Glycerols from New Zealand Propolis” (2019).

Tests used:
Assay type in all cases: functional
[1] = tested on: DLD-1; assay: Antiproliferative activity against human DLD1 cells assessed as cell growth inhibition at 110 uM by MTT assay relative to control
Procedure, shortened: (§1)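 Cells revived from cryostorage and grown under supplier-recommended conditions with test samples. Working solutions were made in 15% EtOH/Hank's balanced saline at 2 mg/mL solids. Final well concentrations were 110, 55 or 22 μM, and the 5-fluorouracil reference was run at 450, 150 and 50 nM. MTT viability read after incubation, expressed as % proliferation versus a cells-only control, with six replicates.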

[2] = tested on: NCI-N87; assay: Antiproliferative activity against human NCI-N87 cells assessed as cell growth inhibition at 22 uM by MTT assay relative to control; procedure, shortened: as §1
[3] = tested on: KYSE-30; assay: Antiproliferative activity against human KYSE-30 cells assessed as cell growth inhibition at 55 uM by MTT assay relative to control; procedure, shortened: as §1
[4] = tested on: DLD-1; assay: Antiproliferative activity against human DLD1 cells assessed as cell growth inhibition at 55 uM by MTT assay relative to control; procedure, shortened: as §1
[5] = tested on: NCI-N87; assay: Antiproliferative activity against human NCI-N87 cells assessed as cell growth inhibition at 55 uM by MTT assay relative to control; procedure, shortened: as §1
[6] = tested on: NCI-N87; assay: Antiproliferative activity against human NCI-N87 cells assessed as cell growth inhibition at 110 uM by MTT assay relative to control; procedure, shortened: as §1
[7] = tested on: KYSE-30; assay: Antiproliferative activity against human KYSE-30 cells assessed as cell growth inhibition at 22 uM by MTT assay relative to control; procedure, shortened: as §1
[8] = tested on: KYSE-30; assay: Antiproliferative activity against human KYSE-30 cells assessed as cell growth inhibition at 110 uM by MTT assay relative to control; procedure, shortened: as §1
[9] = tested on: DLD-1; assay: Antiproliferative activity against human DLD1 cells assessed as cell growth inhibition at 450 nM by MTT assay relative to control
Procedure, shortened: (§2)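 Cells revived from cryostorage and cultured under supplier-recommended conditions with test or reference samples. Working solutions at 2 mg/mL solids in 15% EtOH/Hank's balanced saline. 5-Fluorouracil positive control at final well concentrations of 450, 150 and 50 nM. MTT viability read-out after incubation, expressed as percentage proliferation versus cells-only control; six replicates for test and control.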

[10] = tested on: NCI-N87; assay: Antiproliferative activity against human NCI-N87 cells assessed as cell growth inhibition at 450 nM by MTT assay relative to control; procedure, shortened: as §2
[11] = tested on: KYSE-30; assay: Antiproliferative activity against human KYSE-30 cells assessed as cell growth inhibition at 450 nM by MTT assay relative to control; procedure, shortened: as §2

Compound	inhibition at 110 µM [1] [%]	inhibition at 22 µM [2] [%]	inhibition at 55 µM [3] [%]	inhibition at 55 µM [4] [%]	inhibition at 55 µM [5] [%]	inhibition at 110 µM [6] [%]	inhibition at 22 µM [7] [%]	inhibition at 110 µM [8] [%]	inhibition at 0.45 µM [9] [%]	inhibition at 0.45 µM [10] [%]	inhibition at 0.45 µM [11] [%]
CCCCCCCCCCCC[C@@H](O)CCCC[C@@H](O)CC(=O)OCC(O)COC(C)=O (stereo not given in full)	94	39	50	13	86	100	9	52	–	–	–
CCCCCCCCCCCC[C@@H](O)CCCC[C@@H](O)CC(=O)OCC(O)CO (stereo not given in full)	80	–	–	–	–	100	–	52	–	–	–
CCCCCCCCCCCCC[C@@H](O)CCCC[C@@H](O)CC(=O)OCC(O)COC(C)=O (stereo not given in full)	91	–	–	–	–	100	–	29	–	–	–
O=c1[nH]cc(F)c(=O)[nH]1 [FLUOROURACIL]	–	–	–	–	–	–	–	–	21	8	17
CCCCCCCCCCCCCCCC(=O)OCC(O)CO (stereo not given) [GLYCEROL MONOPALMITATE]	72	–	–	–	–	100	–	75	–	–	–
